{"source": "ChEMBL document CHEMBL4689842", "about": "“EUbOPEN Chemogenomics Library wave 1” (2021)", "key": {"U2OS": {"test_system": "U2OS", "experiment": "Multiplex assay against U2OS", "format": "toxicity, cell-based", "conditions": "human", "procedure,_shortened": "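Hoechst33342, BioTracker Green Microtubule Cytoskeleton Dye, MitoTracker Red and Annexin V Alexa Fluor 680 were added to live cells at seeding, and imaging on a CQ1 microscope at 37°C and 5% CO2 followed compound addition. Gating by CellPathfinder machine learning separated cells into Hoechst high-intensity objects or normal cells, then normal cells into healthy, pyknosed or fragmented nuclei, then pyknosed cells into mitotic or apoptotic. Per cents of healthy-nucleus cells are reported for the tubulin, mitochondrial-mass and membrane-permeability phenotypes.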"}, "HEK-293T": {"test_system": "HEK-293T", "experiment": "Incucyte cell viability with HEK293T; further: filed as whole numbers so only -1 and 0 and 1 occur", "format": "toxicity, cell-based", "conditions": "human, 10 µM, compound concentration 10 uM"}, "[1]": {"conditions": "12 h, 1 µM, compound concentration 1 uM, replicate 1"}, "[2]": {"conditions": "12 h, 1 µM, compound concentration 1 uM, replicate 2"}, "[3]": {"conditions": "12 h, 10 µM, compound concentration 10 uM, replicate 1"}, "[4]": {"conditions": "12 h, 10 µM, compound concentration 10 uM, replicate 2"}, "[5]": {"conditions": "24 h, 1 µM, compound concentration 1 uM, replicate 1"}, "[6]": {"conditions": "24 h, 1 µM, compound concentration 1 uM, replicate 2"}, "[7]": {"conditions": "24 h, 10 µM, compound concentration 10 uM, replicate 1"}, "[8]": {"conditions": "24 h, 10 µM, compound concentration 10 uM, replicate 2"}}}
{"smiles": "CCOc1cc2ncc(C#N)c(Nc3ccc(OCc4cccc(F)c4)c(Cl)c3)c2cc1NC(=O)/C=C/CN(C)C", "note": "[HKI-357]", "values": [{"measurement": "Population Apoptotic (%)", "setting": "U2OS; [1]", "result": 58, "unit": "%"}, {"measurement": "Population Fragmented Nuclei (%)", "setting": "U2OS; [1]", "result": 5, "unit": "%"}, {"measurement": "Population Healthy Nuclei (%)", "setting": "U2OS; [1]", "result": 86, "unit": "%"}, {"measurement": "Population Hoechst High Intensity Objects (%)", "setting": "U2OS; [1]", "result": 1, "unit": "%"}, {"measurement": "Population Membrane Permeable-Phenotype (%)", "setting": "U2OS; [1]", "result": 21, "unit": "%"}, {"measurement": "Population Mitochondria Different-Phenotype (%)", "setting": "U2OS; [1]", "result": 12, "unit": "%"}, {"measurement": "Population Mitotic Cells (%)", "setting": "U2OS; [1]", "result": 41, "unit": "%"}, {"measurement": "Population Normal (%)", "setting": "U2OS; [1]", "result": 98, "unit": "%"}, {"measurement": "Population Pyknosed Nuclei (%)", "setting": "U2OS; [1]", "result": 8, "unit": "%"}, {"measurement": "Population Tubulin-Different-Phenotype (%)", "setting": "U2OS; [1]", "result": 14, "unit": "%"}, {"measurement": "Total Cell Count", "setting": "U2OS; [1]", "result": 156}, {"measurement": "Population Apoptotic (%)", "setting": "U2OS; [2]", "result": 25, "unit": "%"}, {"measurement": "Population Fragmented Nuclei (%)", "setting": "U2OS; [2]", "result": 11, "unit": "%"}, {"measurement": "Population Healthy Nuclei (%)", "setting": "U2OS; [2]", "result": 84, "unit": "%"}, {"measurement": "Population Hoechst High Intensity Objects (%)", "setting": "U2OS; [2]", "result": 16, "unit": "%"}, {"measurement": "Population Membrane Permeable-Phenotype (%)", "setting": "U2OS; [2]", "result": 19, "unit": "%"}, {"measurement": "Population Mitochondria Different-Phenotype (%)", "setting": "U2OS; [2]", "result": 25, "unit": "%"}, {"measurement": "Population Mitotic Cells (%)", "setting": "U2OS; [2]", "result": 75, "unit": "%"}, {"measurement": "Population Normal (%)", "setting": "U2OS; [2]", "result": 83, "unit": "%"}, {"measurement": "Population Pyknosed Nuclei (%)", "setting": "U2OS; [2]", "result": 4, "unit": "%"}, {"measurement": "Population Tubulin-Different-Phenotype (%)", "setting": "U2OS; [2]", "result": 21, "unit": "%"}, {"measurement": "Total Cell Count", "setting": "U2OS; [2]", "result": 141}, {"measurement": "Population Apoptotic (%)", "setting": "U2OS; [3]", "result": 56, "unit": "%"}, {"measurement": "Population Fragmented Nuclei (%)", "setting": "U2OS; [3]", "result": 13, "unit": "%"}, {"measurement": "Population Healthy Nuclei (%)", "setting": "U2OS; [3]", "result": 69, "unit": "%"}, {"measurement": "Population Hoechst High Intensity Objects (%)", "setting": "U2OS; [3]", "result": 5, "unit": "%"}, {"measurement": "Population Membrane Permeable-Phenotype (%)", "setting": "U2OS; [3]", "result": 43, "unit": "%"}, {"measurement": "Population Mitochondria Different-Phenotype (%)", "setting": "U2OS; [3]", "result": 33, "unit": "%"}, {"measurement": "Population Mitotic Cells (%)", "setting": "U2OS; [3]", "result": 43, "unit": "%"}, {"measurement": "Population Normal (%)", "setting": "U2OS; [3]", "result": 94, "unit": "%"}, {"measurement": "Population Pyknosed Nuclei (%)", "setting": "U2OS; [3]", "result": 16, "unit": "%"}, {"measurement": "Population Tubulin-Different-Phenotype (%)", "setting": "U2OS; [3]", "result": 95, "unit": "%"}, {"measurement": "Total Cell Count", "setting": "U2OS; [3]", "result": 210}, {"measurement": "Population Apoptotic (%)", "setting": "U2OS; [4]", "result": 69, "unit": "%"}, {"measurement": "Population Fragmented Nuclei (%)", "setting": "U2OS; [4]", "result": 20, "unit": "%"}, {"measurement": "Population Healthy Nuclei (%)", "setting": "U2OS; [4]", "result": 65, "unit": "%"}, {"measurement": "Population Hoechst High Intensity Objects (%)", "setting": "U2OS; [4]", "result": 12, "unit": "%"}, {"measurement": "Population Membrane Permeable-Phenotype (%)", "setting": "U2OS; [4]", "result": 31, "unit": "%"}, {"measurement": "Population Mitochondria Different-Phenotype (%)", "setting": "U2OS; [4]", "result": 39, "unit": "%"}, {"measurement": "Population Mitotic Cells (%)", "setting": "U2OS; [4]", "result": 30, "unit": "%"}, {"measurement": "Population Normal (%)", "setting": "U2OS; [4]", "result": 87, "unit": "%"}, {"measurement": "Population Pyknosed Nuclei (%)", "setting": "U2OS; [4]", "result": 13, "unit": "%"}, {"measurement": "Population Tubulin-Different-Phenotype (%)", "setting": "U2OS; [4]", "result": 88, "unit": "%"}, {"measurement": "Total Cell Count", "setting": "U2OS; [4]", "result": 119}, {"measurement": "Population Apoptotic (%)", "setting": "U2OS; [5]", "result": 32, "unit": "%"}, {"measurement": "Population Fragmented Nuclei (%)", "setting": "U2OS; [5]", "result": 7, "unit": "%"}, {"measurement": "Population Healthy Nuclei (%)", "setting": "U2OS; [5]", "result": 82, "unit": "%"}, {"measurement": "Population Hoechst High Intensity Objects (%)", "setting": "U2OS; [5]", "result": 2, "unit": "%"}, {"measurement": "Population Membrane Permeable-Phenotype (%)", "setting": "U2OS; [5]", "result": 23, "unit": "%"}, {"measurement": "Population Mitochondria Different-Phenotype (%)", "setting": "U2OS; [5]", "result": 16, "unit": "%"}, {"measurement": "Population Mitotic Cells (%)", "setting": "U2OS; [5]", "result": 67, "unit": "%"}, {"measurement": "Population Normal (%)", "setting": "U2OS; [5]", "result": 97, "unit": "%"}, {"measurement": "Population Pyknosed Nuclei (%)", "setting": "U2OS; [5]", "result": 10, "unit": "%"}, {"measurement": "Population Tubulin-Different-Phenotype (%)", "setting": "U2OS; [5]", "result": 17, "unit": "%"}, {"measurement": "Total Cell Count", "setting": "U2OS; [5]", "result": 172}, {"measurement": "Population Apoptotic (%)", "setting": "U2OS; [6]", "result": 45, "unit": "%"}, {"measurement": "Population Fragmented Nuclei (%)", "setting": "U2OS; [6]", "result": 9, "unit": "%"}, {"measurement": "Population Hoechst High Intensity Objects (%)", "setting": "U2OS; [6]", "result": 7, "unit": "%"}, {"measurement": "Population Membrane Permeable-Phenotype (%)", "setting": "U2OS; [6]", "result": 10, "unit": "%"}, {"measurement": "Population Mitochondria Different-Phenotype (%)", "setting": "U2OS; [6]", "result": 23, "unit": "%"}, {"measurement": "Population Mitotic Cells (%)", "setting": "U2OS; [6]", "result": 54, "unit": "%"}, {"measurement": "Population Normal (%)", "setting": "U2OS; [6]", "result": 92, "unit": "%"}, {"measurement": "Population Pyknosed Nuclei (%)", "setting": "U2OS; [6]", "result": 8, "unit": "%"}, {"measurement": "Population Tubulin-Different-Phenotype (%)", "setting": "U2OS; [6]", "result": 27, "unit": "%"}, {"measurement": "Total Cell Count", "setting": "U2OS; [6]", "result": 154}, {"measurement": "Population Apoptotic (%)", "setting": "U2OS; [7]", "result": 84, "unit": "%"}, {"measurement": "Population Fragmented Nuclei (%)", "setting": "U2OS; [7]", "result": 8, "unit": "%"}, {"measurement": "Population Healthy Nuclei (%)", "setting": "U2OS; [7]", "result": 68, "unit": "%"}, {"measurement": "Population Hoechst High Intensity Objects (%)", "setting": "U2OS; [7]", "result": 4, "unit": "%"}, {"measurement": "Population Membrane Permeable-Phenotype (%)", "setting": "U2OS; [7]", "result": 32, "unit": "%"}, {"measurement": "Population Mitochondria Different-Phenotype (%)", "setting": "U2OS; [7]", "result": 58, "unit": "%"}, {"measurement": "Population Mitotic Cells (%)", "setting": "U2OS; [7]", "result": 15, "unit": "%"}, {"measurement": "Population Normal (%)", "setting": "U2OS; [7]", "result": 95, "unit": "%"}, {"measurement": "Population Pyknosed Nuclei (%)", "setting": "U2OS; [7]", "result": 23, "unit": "%"}, {"measurement": "Population Tubulin-Different-Phenotype (%)", "setting": "U2OS; [7]", "result": 81, "unit": "%"}, {"measurement": "Total Cell Count", "setting": "U2OS; [7]", "result": 272}, {"measurement": "Population Apoptotic (%)", "setting": "U2OS; [8]", "result": 86, "unit": "%"}, {"measurement": "Population Healthy Nuclei (%)", "setting": "U2OS; [8]", "result": 74, "unit": "%"}, {"measurement": "Population Hoechst High Intensity Objects (%)", "setting": "U2OS; [8]", "result": 12, "unit": "%"}, {"measurement": "Population Membrane Permeable-Phenotype (%)", "setting": "U2OS; [8]", "result": 23, "unit": "%"}, {"measurement": "Population Mitochondria Different-Phenotype (%)", "setting": "U2OS; [8]", "result": 69, "unit": "%"}, {"measurement": "Population Mitotic Cells (%)", "setting": "U2OS; [8]", "result": 13, "unit": "%"}, {"measurement": "Population Normal (%)", "setting": "U2OS; [8]", "result": 87, "unit": "%"}, {"measurement": "Population Pyknosed Nuclei (%)", "setting": "U2OS; [8]", "result": 17, "unit": "%"}, {"measurement": "Population Tubulin-Different-Phenotype (%)", "setting": "U2OS; [8]", "result": 84, "unit": "%"}, {"measurement": "Total Cell Count", "setting": "U2OS; [8]", "result": 141}, {"measurement": "Growth Rate", "setting": "HEK-293T; 0 h, replicate number 1, timepoint 0 hours", "result": 0}, {"measurement": "Growth Rate", "setting": "HEK-293T; 6 h, replicate number 1, timepoint 6 hours", "result": 0}, {"measurement": "Growth Rate", "setting": "HEK-293T; 12 h, replicate number 1, timepoint 12 hours", "result": 0}, {"measurement": "Growth Rate", "setting": "HEK-293T; 18 h, replicate number 1, timepoint 18 hours", "result": 0}, {"measurement": "Growth Rate", "setting": "HEK-293T; 24 h, replicate number 1, timepoint 24 hours", "result": 0}]}
